Test results as given in ChEMBL document CHEMBL2086251, “Arylazolyl(azinyl)thioacetanilides. Part 10: design, synthesis and biological evaluation of novel substituted imidazopyridinylthioacetanilides as potent HIV-1 inhibitors” (Bioorg Med Chem, 2012).

How the values were obtained:
[1] = test system: Human immunodeficiency virus 2; assay: Antiviral activity against HIV-2 ROD infected human MT4 cells assessed as inhibition in viral syncytium formation by MTT assay; type: functional, organism-based; conditions: Human immunodeficiency virus 2, ISOLATE ROD
How it was run: (§1)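 MT-4 cells (6 × 10⁵ cells/mL) infected with HIV-1 IIIB or HIV-2 ROD stock at 100–300 CCID50, with serial fivefold compound dilutions in triplicate wells. After 5 days, viability was read by MTT reduction at 540 and 690 nm, using the median OD of three wells. EC50 is the concentration giving 50% inhibition of virus-induced syncytium formation.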

[2] = Cytotoxicity against mock-infected human MT4 cells by MTT assay; type: cell-based
How it was run: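 Mock-infected MT-4 cells (6 × 10⁵ cells/mL) were run in parallel with the infected wells, with serial fivefold compound dilutions in triplicate. After 5 days, viability was read by MTT at 540 and 690 nm, using the median OD of three wells. CC50 is the concentration that reduces OD540 of mock-infected controls by 50%.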

[3] = test system: Human immunodeficiency virus 1; assay: Antiviral activity against HIV-1 3B infected human MT4 cells assessed as inhibition in viral syncytium formation by MTT assay; type: functional, organism-based; conditions: Human immunodeficiency virus 1, 3B; how it was run: as §1
[4] = test system: Human immunodeficiency virus 1; assay: Antiviral activity against HIV-1 RES056 harboring RT K103N/Y181C mutant gene infected human MT4 cells assessed as inhibition in viral syncytium formation by MTT assay; type: functional, organism-based; conditions: Human immunodeficiency virus 1, RES056, MT4
How it was run: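 MT-4 cells infected with double-mutant RT (K103N/Y181C) HIV-1 RES056; compounds added as serial fivefold dilutions in triplicate wells with mock-infected parallels. Cells at 6 × 10⁵ cells/mL. Viability read by MTT after five days at 540 and 690 nm, median OD of three wells. EC50 is the concentration inhibiting virus-induced syncytium formation by 50%.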

[5] = Selectivity index, ratio of CC50 for human MT4 cells to EC50 for HIV-1 3B; type: toxicity, cell-based; conditions: read-out: Ratio CC50/EC50
How it was run: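 SI is the ratio CC50/EC50, both taken from parallel 5-day MTT assays in MT-4 cells. CC50 comes from mock-infected cells and EC50 from HIV-1 IIIB-infected cells.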

[6] = molecular target: Human immunodeficiency virus type 1 reverse transcriptase (Human immunodeficiency virus 1, UniProt Q72547); assay: Inhibition of recombinant HIV-1 RT assessed as inhibition of biotin-dUTP incorporation by colorimetric analysis
How it was run: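 Highly purified recombinant HIV-1 RT was used with a […] homopolymer template primer. Nucleotides were linked to a microtiter plate, and incorporated biotin-dUTP was detected colorimetrically. IC50 is the concentration inhibiting biotin-dUTP incorporation by 50%.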

| SMILES | EC50 [1] | CC50 [2] | EC50 [3] | EC50 [4] | selectivity ratio [5] | IC50 [6] |
| --- | --- | --- | --- | --- | --- | --- |
| Cc1cc(C)c(-n2c(SCC(=O)Nc3cccnc3Cl)nc3cnccc32)c(C)c1 | > 22 µM | 22 µM | 1.7 µM | > 22 µM | 12 | – |
| Cc1cc(C)c(-n2c(SCC(=O)Nc3ccccc3)nc3cccnc32)c(C)c1 | > 26 µM | 26 µM | > 26 µM | – | < 1 | – |
| Cc1cc(C)c(-n2c(SCC(=O)Nc3ccccc3Cl)nc3cccnc32)c(C)c1 | > 3.9 µM | 3.9 µM | > 3.9 µM | – | < 1 | – |
| Cc1cc(C)c(-n2c(SCC(=O)Nc3ccccc3F)nc3cccnc32)c(C)c1 | > 3.7 µM | 3.7 µM | > 3.7 µM | – | < 1 | – |
| Cc1cc(C)c(-n2c(SCC(=O)Nc3ccccc3Br)nc3cccnc32)c(C)c1 | > 5.6 µM | 5.6 µM | > 5.6 µM | – | < 1 | – |
| Cc1cc(C)c(-n2c(SCC(=O)Nc3ccc(C)cc3Br)nc3cccnc32)c(C)c1 | > 0.99 µM | 0.99 µM | > 0.99 µM | – | < 1 | – |
| Cc1cc(C)c(-n2c(SCC(=O)Nc3ccc(C)cc3[N+](=O)[O-])nc3cccnc32)c(C)c1 | > 144 µM | 144 µM | > 144 µM | – | < 1 | – |
| Cc1cc(C)c(-n2c(SCC(=O)Nc3ccccc3[N+](=O)[O-])nc3cccnc32)c(C)c1 | > 39 µM | 39 µM | ≥ 6.7 µM | > 39 µM | ≤ 6 | – |
| CC(=O)c1ccc(NC(=O)CSc2nc3cccnc3n2-c2c(C)cc(C)cc2C)c(Br)c1 | > 46 µM | 46 µM | 3.6 µM | > 46 µM | 13 | – |
| Cc1cc(C)c(-n2c(SCC(=O)Nc3cccnc3Cl)nc3cccnc32)c(C)c1 | > 6 µM | 6 µM | > 6 µM | – | < 1 | – |
| Cc1cc(C)c(-n2c(SCC(=O)Nc3ccc(Cl)cc3Cl)nc3cccnc32)c(C)c1 | > 3 µM | 3.9 µM | > 3 µM | – | < 1 | – |
| Cc1cc(C)c(-n2c(SCC(=O)Nc3ccccc3C)nc3cccnc32)c(C)c1 | > 15 µM | 15 µM | > 15 µM | – | < 1 | – |
| COC(=O)c1ccc(NC(=O)CSc2nc3cccnc3n2-c2c(C)cc(C)cc2C)c(Br)c1 | > 80 µM | 80 µM | 8.9 µM | > 80 µM | 9 | – |
| CCOC(=O)c1ccc(NC(=O)CSc2nc3cccnc3n2-c2c(C)cc(C)cc2C)c(Br)c1 | > 117 µM | 117 µM | 9.9 µM | > 117 µM | 12 | – |
| Cc1cc(C)c(-n2c(SCC(=O)Nc3ccc([N+](=O)[O-])cc3Cl)nc3cccnc32)c(C)c1 | > 25 µM | 25 µM | > 25 µM | – | < 1 | – |
| Cc1cc(C)c(-n2c(SCC(=O)Nc3ncc(C)cc3Br)nc3cccnc32)c(C)c1 | > 102 µM | 102 µM | > 102 µM | – | < 1 | – |
| Cc1cc(C)c(-n2c(SCC(=O)Nc3ccc(S(N)(=O)=O)cc3Br)nc3cccnc32)c(C)c1 | > 22 µM | 22 µM | 0.75 µM | > 22 µM | 30 | – |
| Cc1cc(C)c(-n2c(SCC(=O)Nc3ccccc3)nc3cnccc32)c(C)c1 | > 17 µM | 17 µM | > 17 µM | – | < 1 | – |
| Cc1cc(C)c(-n2c(SCC(=O)Nc3ccccc3Cl)nc3cnccc32)c(C)c1 | > 19 µM | 19 µM | > 19 µM | – | < 1 | – |

| SMILES | EC50 [1] | CC50 [2] | EC50 [3] | EC50 [4] | selectivity ratio [5] | IC50 [6] |
| --- | --- | --- | --- | --- | --- | --- |
| Cc1cc(C)c(-n2c(SCC(=O)Nc3ccccc3F)nc3cnccc32)c(C)c1 | > 18 µM | 18 µM | > 18 µM | – | < 1 | – |
| Cc1cc(C)c(-n2c(SCC(=O)Nc3ccccc3Br)nc3cnccc32)c(C)c1 | > 22 µM | 22 µM | 5.2 µM | > 22 µM | 4 | – |
| Cc1cc(C)c(-n2c(SCC(=O)Nc3ccc(C)cc3Br)nc3cnccc32)c(C)c1 | > 5.9 µM | 5.9 µM | > 5.9 µM | – | < 1 | – |
| Cc1cc(C)c(-n2c(SCC(=O)Nc3ccc(C)cc3[N+](=O)[O-])nc3cnccc32)c(C)c1 | > 6.2 µM | 6.2 µM | ≥ 1.2 µM | > 6.2 µM | ≤ 5 | – |
| Cc1cc(C)c(-n2c(SCC(=O)Nc3ccccc3[N+](=O)[O-])nc3cnccc32)c(C)c1 | > 9.9 µM | 9.9 µM | 5.7 µM | > 9.9 µM | 2 | – |
| CC(=O)c1ccc(NC(=O)CSc2nc3cnccc3n2-c2c(C)cc(C)cc2C)c(Br)c1 | > 61 µM | 61 µM | 0.99 µM | > 61 µM | 61 | – |
| Cc1cc(C)c(-n2c(SCC(=O)Nc3ccc(Cl)cc3Cl)nc3cnccc32)c(C)c1 | > 140 µM | 140 µM | ≥ 1.1 µM | > 140 µM | ≤ 127 | – |
| Cc1cc(C)c(-n2c(SCC(=O)Nc3ccccc3C)nc3cnccc32)c(C)c1 | > 22 µM | 22 µM | > 22 µM | – | < 1 | – |
| COC(=O)c1ccc(NC(=O)CSc2nc3cnccc3n2-c2c(C)cc(C)cc2C)c(Br)c1 | > 27 µM | 27 µM | ≥ 2.5 µM | > 27 µM | ≤ 11 | – |
| CCOC(=O)c1ccc(NC(=O)CSc2nc3cnccc3n2-c2c(C)cc(C)cc2C)c(Br)c1 | > 22 µM | 22 µM | 4.7 µM | > 22 µM | 5 | – |
| Cc1cc(C)c(-n2c(SCC(=O)Nc3ccc([N+](=O)[O-])cc3Cl)nc3cnccc32)c(C)c1 | > 29 µM | 29 µM | 1.4 µM | > 29 µM | 20 | – |
| Cc1cc(C)c(-n2c(SCC(=O)Nc3ncc(C)cc3Br)nc3cnccc32)c(C)c1 | > 61 µM | 61 µM | > 61 µM | – | < 1 | – |
| Cc1cc(C)c(-n2c(SCC(=O)Nc3ccc(S(N)(=O)=O)cc3Br)nc3cnccc32)c(C)c1 | > 9.7 µM | 9.7 µM | 0.21 µM | > 9.7 µM | 46 | 4.4 µM |
| O=C(CSc1snnc1-c1ccc(Br)cc1Br)Nc1cccnc1Cl | – | – | 0.0364 µM | – | > 6460 | – |
| CC(C)Nc1cccnc1N1CCN(C(=O)c2cc3cc(NS(C)(=O)=O)ccc3[nH]2)CC1 [DELAVIRDINE] | – | > 36 µM | – | > 36.2 µM | > 1030 | – |
| O=C1Nc2ccc(Cl)cc2[C@@](C#CC2CC2)(C(F)(F)F)O1 [EFAVIRENZ] | – | > 6.3 µM | – | – | > 964 | – |
| Cc1ccnc2c1NC(=O)c1cccnc1N2C1CC1 [NEVIRAPINE] | – | > 15 µM | – | > 15 µM | > 75 | – |
| Nc1ccn([C@H]2CC[C@@H](CO)O2)c(=O)n1 [ZALCITABINE] | 1.7 µM | > 95 µM | – | – | > 68 | – |
| Cc1cn([C@H]2C[C@H](N=[N+]=[N-])[C@@H](CO)O2)c(=O)[nH]c1=O [ZIDOVUDINE] | – | ≥ 50 µM | 6 µM | 0.01 µM | ≥ 8300 | – |
